Reference: ChEMBL document CHEMBL3784976 (J Med Chem, 2016)

What was measured:
[1] = molecular target: T1, Transient receptor potential cation channel subfamily A member 1 (Homo sapiens, UniProt O75762); assay: Antagonist activity at human TRPA1 expressed in tetracycline-inducible T-REx expression system transfected CHO cells assessed as inhibition of AITC-induced Ca2+ influx preincubated for 2 mins followed by AITC addition measured for 2 mins by Fluo-4 dye based FLIPR assay; type: cell-based
[2] = Apparent intrinsic clearance in human liver microsomes; type: ADME; conditions: read-out: CLH(app)
[3] = Apparent intrinsic clearance in rat liver microsomes; type: ADME; conditions: read-out: CLH(app)
[4] = molecular target: T2, Transient receptor potential cation channel subfamily A member 1 (Rattus norvegicus, UniProt Q6RI86); assay: Antagonist activity at rat TRPA1 expressed in tetracycline-inducible T-REx expression system transfected CHO cells assessed as inhibition of AITC-induced Ca2+ influx preincubated for 2 mins followed by AITC addition measured for 2 mins by Fluo-4 dye based FLIPR assay; type: cell-based
[5] = Volume of distribution at steady state in rat at 0.5 mg/kg, iv as single dose; type: ADME, organism-based; conditions: in vivo, read-out: Vdss
Procedure, shortened: (§1)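 Single intravenous dose of 0.5 mg/kg given to rats, formulated in 100% DMSO.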

[6] = Tmax in rat at 30 mg/kg, po; type: ADME, organism-based; conditions: in vivo
Procedure, shortened: (§2)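 Rats dosed orally at 30 mg/kg, or 10 mg/kg for one analogue, in 1% Tween 80/2% HPMC/97% water with methanesulfonic acid, pH 2.2.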

[7] = molecular target: T1, Transient receptor potential cation channel subfamily A member 1; assay: Agonist activity at human TRPA1 expressed in tetracycline-inducible T-REx expression system transfected CHO cells by 45Ca2+ uptake assay; type: cell-based
[8] = Cmax in rat at 30 mg/kg, po; type: ADME, organism-based; design: dose 30 mg/kg, route oral; conditions: in vivo
Procedure, shortened: (§3)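 Rat oral PK at 30 mg/kg (10 mg/kg for one analogue) in 1% Tween 80/2% HPMC/97% water with methanesulfonic acid, pH 2.2.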

[9] = AUC (infinity) in rat at 30 mg/kg, po; type: ADME, organism-based; design: dose 30 mg/kg, time infinity, route oral; conditions: in vivo; procedure, shortened: as §3
[10] = system: Rattus norvegicus; assay: Unbound clearance in rat at 0.5 mg/kg, iv as single dose; type: ADME, organism-based; conditions: in vivo; procedure, shortened: as §1
[11] = Oral bioavailability in rat at 30 mg/kg; type: ADME, organism-based; conditions: in vivo; procedure, shortened: as §2
[12] = Half life in rat at 0.5 mg/kg, iv administered as single dose; type: ADME, organism-based; conditions: in vivo; procedure, shortened: as §1
[13] = system: Rattus norvegicus; assay: fCmax in rat at 30 mg/kg, po; type: ADME, organism-based; conditions: in vivo; procedure, shortened: as §2
[14] = Fraction unbound in rat plasma; type: ADME, cell-free
[15] = Half life in rat at 30 mg/kg, po; type: ADME, organism-based; conditions: in vivo; procedure, shortened: as §2
[16] = molecular target: T2, Transient receptor potential cation channel subfamily A member 1; assay: Agonist activity at rat TRPA1 expressed in tetracycline-inducible T-REx expression system transfected CHO cells by 45Ca2+ uptake assay; type: cell-based
[17] = molecular target: T2, Transient receptor potential cation channel subfamily A member 1; assay: Antagonist activity at rat TRPA1 expressed in tetracycline-inducible T-REx expression system transfected CHO cells assessed as inhibition of AITC-induced 45Ca2+ uptake preincubated for 1 min followed by AITC addition measured after 12 mins; type: cell-based
[18] = Clearance in rat at 0.5 mg/kg, iv as single dose; type: ADME, organism-based; conditions: in vivo
[19] = Ratio of fCmax in rat at 30 mg/kg, po to IC50 for rat TRPA1 expressed in tetracycline-inducible T-REx expression system transfected CHO cells by 45Ca2+ uptake assay
[20] = molecular target: T1, Transient receptor potential cation channel subfamily A member 1; assay: Antagonist activity at human TRPA1 expressed in tetracycline-inducible T-REx expression system transfected CHO cells assessed as inhibition of AITC-induced 45Ca2+ uptake preincubated for 1 min followed by AITC addition measured after 12 mins; type: cell-based

T1 sequence (O75762 whole entry): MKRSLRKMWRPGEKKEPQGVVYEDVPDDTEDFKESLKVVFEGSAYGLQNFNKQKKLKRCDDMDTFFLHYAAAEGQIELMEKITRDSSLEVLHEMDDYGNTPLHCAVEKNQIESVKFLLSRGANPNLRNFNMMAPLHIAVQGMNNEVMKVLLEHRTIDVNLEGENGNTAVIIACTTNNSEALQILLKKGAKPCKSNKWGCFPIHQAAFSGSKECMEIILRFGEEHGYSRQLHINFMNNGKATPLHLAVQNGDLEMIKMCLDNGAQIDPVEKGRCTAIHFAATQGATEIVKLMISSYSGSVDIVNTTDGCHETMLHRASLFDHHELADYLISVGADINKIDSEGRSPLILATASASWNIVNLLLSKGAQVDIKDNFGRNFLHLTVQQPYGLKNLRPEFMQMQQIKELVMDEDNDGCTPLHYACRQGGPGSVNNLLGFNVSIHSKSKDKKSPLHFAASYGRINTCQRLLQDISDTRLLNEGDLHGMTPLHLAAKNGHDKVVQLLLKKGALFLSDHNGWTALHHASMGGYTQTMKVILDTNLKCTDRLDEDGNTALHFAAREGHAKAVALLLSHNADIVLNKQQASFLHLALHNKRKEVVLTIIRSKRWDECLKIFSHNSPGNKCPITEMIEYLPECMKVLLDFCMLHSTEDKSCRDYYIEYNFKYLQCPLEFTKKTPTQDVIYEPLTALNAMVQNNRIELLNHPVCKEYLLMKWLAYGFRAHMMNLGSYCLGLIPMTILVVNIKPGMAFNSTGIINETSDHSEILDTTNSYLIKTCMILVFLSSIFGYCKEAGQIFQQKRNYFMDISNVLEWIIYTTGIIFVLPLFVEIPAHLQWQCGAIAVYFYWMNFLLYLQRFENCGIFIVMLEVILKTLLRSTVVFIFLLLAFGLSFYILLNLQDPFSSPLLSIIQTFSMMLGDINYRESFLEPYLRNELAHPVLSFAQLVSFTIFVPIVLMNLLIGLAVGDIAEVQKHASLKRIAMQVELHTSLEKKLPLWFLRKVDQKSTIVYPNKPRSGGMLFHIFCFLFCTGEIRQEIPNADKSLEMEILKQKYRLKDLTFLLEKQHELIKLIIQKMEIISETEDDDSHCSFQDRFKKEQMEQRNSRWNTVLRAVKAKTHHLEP
T2 sequence (Q6RI86 whole entry): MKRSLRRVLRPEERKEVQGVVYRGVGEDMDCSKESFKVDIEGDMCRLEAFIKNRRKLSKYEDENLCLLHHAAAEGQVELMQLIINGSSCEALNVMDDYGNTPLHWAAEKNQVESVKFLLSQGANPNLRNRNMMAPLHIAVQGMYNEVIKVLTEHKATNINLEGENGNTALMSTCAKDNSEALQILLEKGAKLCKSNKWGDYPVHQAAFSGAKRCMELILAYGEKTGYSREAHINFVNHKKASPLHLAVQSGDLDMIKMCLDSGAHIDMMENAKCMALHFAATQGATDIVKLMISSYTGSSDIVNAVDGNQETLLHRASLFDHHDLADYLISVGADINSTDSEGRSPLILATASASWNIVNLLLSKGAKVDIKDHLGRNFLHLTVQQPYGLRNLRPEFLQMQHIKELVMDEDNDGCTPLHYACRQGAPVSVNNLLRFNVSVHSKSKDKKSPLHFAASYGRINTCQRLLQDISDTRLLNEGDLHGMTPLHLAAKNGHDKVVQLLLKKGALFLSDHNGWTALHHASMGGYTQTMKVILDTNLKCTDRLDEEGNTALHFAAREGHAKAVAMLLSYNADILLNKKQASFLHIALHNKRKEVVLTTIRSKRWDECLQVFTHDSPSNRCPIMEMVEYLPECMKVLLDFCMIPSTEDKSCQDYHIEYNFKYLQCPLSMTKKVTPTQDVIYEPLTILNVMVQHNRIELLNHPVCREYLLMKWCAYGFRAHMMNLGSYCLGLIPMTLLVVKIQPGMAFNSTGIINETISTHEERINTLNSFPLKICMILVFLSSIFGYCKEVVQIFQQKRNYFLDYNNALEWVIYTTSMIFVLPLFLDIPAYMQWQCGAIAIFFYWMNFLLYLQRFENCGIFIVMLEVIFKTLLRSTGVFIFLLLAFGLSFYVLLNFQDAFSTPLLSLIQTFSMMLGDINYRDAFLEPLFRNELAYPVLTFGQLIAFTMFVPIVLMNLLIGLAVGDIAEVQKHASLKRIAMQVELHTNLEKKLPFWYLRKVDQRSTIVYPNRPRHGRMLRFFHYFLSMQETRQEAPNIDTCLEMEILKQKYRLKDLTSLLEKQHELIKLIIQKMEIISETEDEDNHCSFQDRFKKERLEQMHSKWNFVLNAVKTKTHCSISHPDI

SMILES | IC50 [1] [nM] | microsomal CLint [2] [µL/min/mg] | microsomal CLint [3] [µL/min/mg] | IC50 [4] [nM] | further results
C/C(=C\c1nc(Cn2cnc3ncn(C)c3c2=O)no1)c1ccc(Cl)cc1 | 165 | 76 | < 14 | 274 | 
Cc1cccc2ncn(CC(=O)NCCc3ccc(Cl)cc3)c(=O)c12 | 70 | 301 | 736 | 112 | 
COc1cccc(CCNC(=O)Cn2cnc3c(C)cccc3c2=O)c1 | > 16700 |  |  | > 16700 | 
COc1ccccc1CCNC(=O)Cn1cnc2c(C)cccc2c1=O | > 16700 |  |  | > 16700 | 
Cn1cnc2ncn(Cc3noc(CCc4ccc(Cl)cc4)n3)c(=O)c21 | 211 | 19 | 44 | 136 | 
Cc1ccnc2ncn(Cc3nc(CCc4ccc(Cl)cc4)no3)c(=O)c12 | 16 | 340 | > 399 | 35 | 
Cc1cccc2c(=O)n(CC(=O)NCCc3ccccc3)cnc12 | > 8330 |  |  |  | 
Cc1cccc2c(=O)n(CC(=O)NCCc3ccc(Cl)cc3)cnc12 | 802 | 224 | 706 | 358 | 
O=c1c2cccnc2ncn1Cc1noc(CCc2ccc(Cl)cc2)n1 | 156 | 35 | 122 | 89 | Vd [5]: 1 L/kg; Tmax [6]: 30 min; EC50 [7]: > 40000 nM; Cmax [8]: 10.3 µM; AUC(0-inf) [9]: 19.2 µM·h; CL free [10]: 400 mL/min/kg; bioavailability [11]: 52%; half-life [12]: 24 min; fCmax [13]: 1 µM; fraction unbound [14]: 0.093; half-life [15]: 240 min; EC50 [16]: > 40000 nM; IC50 [17]: 411 nM; clearance [18]: 36.7 mL/min/kg; Ratio [19]: 3; IC50 [20]: 1580 nM
COc1cccc2c(=O)n(CC(=O)NCCc3ccc(Cl)cc3)cnc12 | 1460 | 34 | 455 | 2150 | 
N#Cc1cccc2c(=O)n(CC(=O)NCCc3ccc(Cl)cc3)cnc12 | 201 | 49 | 297 | 56 | 
O=C(Cn1cnc2c(C(F)(F)F)cccc2c1=O)NCCc1ccc(Cl)cc1 | 286 | 397 | > 399 | 306 | 
